From ChEMBL document CHEMBL1131023, “Identification of a dihydropyridine as a potent alpha1a adrenoceptor-selective antagonist that inhibits phenylephrine-induced contraction of the human prostate” (J Med Chem, 1998) come the findings set out here.

Experiment [1] concerns the target Voltage-gated L-type calcium channel (Rattus norvegicus, UniProt P22002+Q02485+P27732). Nature of the experiment: Binding affinity at the L-type [Ca2+] channel from rat brain homogenate by [3H]nitrendipine displacement. The experiment is classed as tissue-based.
In experiment [2] the target is T1, Alpha-1B adrenergic receptor (Homo sapiens, UniProt P35368).
T1 sequence (P35368 whole entry): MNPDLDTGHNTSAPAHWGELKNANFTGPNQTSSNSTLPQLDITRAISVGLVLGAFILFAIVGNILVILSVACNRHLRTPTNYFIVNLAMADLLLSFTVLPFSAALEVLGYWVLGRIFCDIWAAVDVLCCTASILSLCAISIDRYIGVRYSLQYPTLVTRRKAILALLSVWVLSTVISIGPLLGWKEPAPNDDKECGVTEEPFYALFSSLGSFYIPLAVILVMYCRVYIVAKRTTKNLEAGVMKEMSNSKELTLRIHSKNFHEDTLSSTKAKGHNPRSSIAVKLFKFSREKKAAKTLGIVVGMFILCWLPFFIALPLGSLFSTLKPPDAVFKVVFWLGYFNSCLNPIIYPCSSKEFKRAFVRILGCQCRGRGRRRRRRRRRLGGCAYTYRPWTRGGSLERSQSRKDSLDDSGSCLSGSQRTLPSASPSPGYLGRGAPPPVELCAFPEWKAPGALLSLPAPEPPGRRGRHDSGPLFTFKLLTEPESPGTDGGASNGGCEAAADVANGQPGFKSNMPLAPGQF
Put plainly: Binding affinity determined by displacement of [3H]prazosin from alpha-1B adrenergic receptor.

Experiment [3] deals with T2, Alpha-2C adrenergic receptor (Homo sapiens, UniProt P18825).
T2 sequence (P18825 whole entry): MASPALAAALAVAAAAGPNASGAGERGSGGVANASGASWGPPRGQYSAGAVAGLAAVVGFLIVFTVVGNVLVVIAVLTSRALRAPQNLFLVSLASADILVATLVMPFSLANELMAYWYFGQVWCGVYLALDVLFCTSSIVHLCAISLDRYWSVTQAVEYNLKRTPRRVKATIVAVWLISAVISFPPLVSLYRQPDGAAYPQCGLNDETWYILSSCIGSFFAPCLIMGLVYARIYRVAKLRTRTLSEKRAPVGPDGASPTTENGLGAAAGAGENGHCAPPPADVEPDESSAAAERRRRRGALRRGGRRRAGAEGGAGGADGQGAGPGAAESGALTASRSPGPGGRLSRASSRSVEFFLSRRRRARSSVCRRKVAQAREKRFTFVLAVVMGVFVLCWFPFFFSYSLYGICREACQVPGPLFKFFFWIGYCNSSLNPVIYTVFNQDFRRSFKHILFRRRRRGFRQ
Nature of the experiment: Binding affinity assayed by displacement of [3H]rauwolscine from human alpha-2C adrenergic receptor. In a few lines:
(§1)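 Radioligand displacement binding at the cloned receptor, incubated for 30 min.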

Experiment [4] deals with T3, Alpha-1A adrenergic receptor (Homo sapiens, UniProt P35348).
T3 sequence (P35348 whole entry): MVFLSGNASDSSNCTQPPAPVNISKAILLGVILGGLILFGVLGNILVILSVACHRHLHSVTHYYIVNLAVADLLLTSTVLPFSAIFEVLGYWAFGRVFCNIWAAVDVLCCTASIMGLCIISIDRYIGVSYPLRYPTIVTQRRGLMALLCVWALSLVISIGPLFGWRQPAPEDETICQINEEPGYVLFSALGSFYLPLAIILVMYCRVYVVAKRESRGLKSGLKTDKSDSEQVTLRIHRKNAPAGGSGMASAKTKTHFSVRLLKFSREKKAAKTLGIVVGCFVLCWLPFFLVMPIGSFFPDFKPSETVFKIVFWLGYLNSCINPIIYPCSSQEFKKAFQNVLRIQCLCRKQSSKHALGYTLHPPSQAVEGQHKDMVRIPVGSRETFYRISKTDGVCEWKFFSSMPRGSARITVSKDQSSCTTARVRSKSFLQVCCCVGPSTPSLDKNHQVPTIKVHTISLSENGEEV
Put plainly: Binding affinity determined by displacement of [3H]prazosin from alpha-1A adrenergic receptor.

Experiment [5] has as its target T4, Alpha-1D adrenergic receptor (Homo sapiens, UniProt P25100).
T4 sequence (P25100 whole entry): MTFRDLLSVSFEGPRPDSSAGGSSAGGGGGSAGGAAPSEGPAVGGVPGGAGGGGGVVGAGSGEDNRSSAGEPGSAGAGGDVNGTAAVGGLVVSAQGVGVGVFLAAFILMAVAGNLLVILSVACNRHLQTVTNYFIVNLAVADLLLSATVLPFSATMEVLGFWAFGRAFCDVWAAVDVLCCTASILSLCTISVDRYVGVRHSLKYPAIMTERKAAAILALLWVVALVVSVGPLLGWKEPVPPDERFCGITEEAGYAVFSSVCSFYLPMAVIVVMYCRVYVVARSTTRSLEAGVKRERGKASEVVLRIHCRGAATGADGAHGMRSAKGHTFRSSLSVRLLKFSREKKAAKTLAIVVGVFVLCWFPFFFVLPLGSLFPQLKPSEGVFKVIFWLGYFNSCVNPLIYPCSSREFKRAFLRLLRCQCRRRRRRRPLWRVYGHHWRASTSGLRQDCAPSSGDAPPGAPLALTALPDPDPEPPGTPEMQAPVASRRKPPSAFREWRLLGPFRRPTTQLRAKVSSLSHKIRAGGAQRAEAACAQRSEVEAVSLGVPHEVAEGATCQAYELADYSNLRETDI
Put plainly: Binding affinity determined by displacement of [3H]prazosin from alpha-1D adrenergic receptor. In a few lines:
as §1

Experiment [6] deals with T5, Alpha-2B adrenergic receptor (Homo sapiens, UniProt P18089).
T5 sequence (P18089 whole entry): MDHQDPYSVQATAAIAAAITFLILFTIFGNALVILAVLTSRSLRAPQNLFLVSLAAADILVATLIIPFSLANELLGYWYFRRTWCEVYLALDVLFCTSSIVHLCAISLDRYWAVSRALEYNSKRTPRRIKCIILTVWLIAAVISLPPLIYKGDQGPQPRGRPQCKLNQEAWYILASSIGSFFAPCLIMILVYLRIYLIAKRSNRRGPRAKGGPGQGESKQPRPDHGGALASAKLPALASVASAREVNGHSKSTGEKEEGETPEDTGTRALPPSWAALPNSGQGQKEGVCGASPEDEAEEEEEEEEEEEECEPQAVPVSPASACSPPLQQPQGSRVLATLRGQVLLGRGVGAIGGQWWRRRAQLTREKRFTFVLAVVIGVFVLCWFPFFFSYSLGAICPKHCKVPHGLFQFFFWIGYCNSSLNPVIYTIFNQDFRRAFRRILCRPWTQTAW
Put plainly: Binding affinity determined by displacement of [3H]rauwolscine from alpha-2B adrenergic receptor.

For experiment [7], the target named is T6, Alpha-2A adrenergic receptor (Homo sapiens, UniProt P08913).
T6 sequence (P08913 whole entry): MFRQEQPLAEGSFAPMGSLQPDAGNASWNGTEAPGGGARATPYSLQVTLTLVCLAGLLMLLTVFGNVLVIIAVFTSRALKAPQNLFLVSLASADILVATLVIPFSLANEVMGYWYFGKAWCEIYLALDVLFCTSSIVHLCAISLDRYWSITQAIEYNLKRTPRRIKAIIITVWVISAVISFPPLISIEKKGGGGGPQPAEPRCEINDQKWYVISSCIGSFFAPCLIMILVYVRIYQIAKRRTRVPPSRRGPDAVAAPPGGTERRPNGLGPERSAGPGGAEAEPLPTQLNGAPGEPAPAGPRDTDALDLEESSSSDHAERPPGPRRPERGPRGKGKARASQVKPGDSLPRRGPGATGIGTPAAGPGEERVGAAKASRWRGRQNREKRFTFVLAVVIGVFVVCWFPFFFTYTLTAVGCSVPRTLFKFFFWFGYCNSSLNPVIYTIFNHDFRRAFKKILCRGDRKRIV
Put plainly: Binding affinity determined by displacement of [3H]rauwolscine from alpha-2A adrenergic receptor. In a few lines:
as §1

On to `CC(=O)C1=C(C)NC(C)=C(C(=O)NCCCN2CCC(c3ccccc3)(c3ccccc3)CC2)C1c1ccc2c(c1)OCO2` (stereo not drawn), for which, in experiment [1], the “Log Ki” value is reported as less than -6. Also, the inhibition constant (Ki) in experiment [2] is 380 nM; in experiment [3], 407 nM; in experiment [4], 8.91 nM; in experiment [5], 457 nM; in experiment [6], 380 nM; in experiment [7] it was 955 nM.

For the molecule `CO/C(O)=C1\C(C)=NC(C)=C(C(=O)NCCN2CCC(c3ccccc3)(c3ccccc3)CC2)C1c1ccc([N+](=O)[O-])cc1` (stereo not drawn), the “Log Ki” value in experiment [1] is listed as less than -6. The Ki in experiment [2] was 77.6 nM; in experiment [3] it was 245 nM; in experiment [4], 8.71 nM; in experiment [5], 1150 nM; in experiment [6] it was 513 nM; in experiment [7], 447 nM.

In the case of `CO/C(O)=C1\C(C)=NC(C)=C(C(=O)NCCCN2CCC(c3ccccc3)(c3ccccc3)CC2)C1c1ccc2c(c1)OCO2` (stereo not drawn), in experiment [1], the “Log Ki” value was less than -6. Further, the Ki in experiment [2] was 224 nM; in experiment [3], 575 nM; in experiment [4], 1.12 nM; in experiment [5], 302 nM; in experiment [6], 871 nM; in experiment [7], 1120 nM.

With `CO/C(O)=C1\C(C)=NC(C)=C(C(=O)N(C)CCCN2CCC(c3ccccc3)(c3ccccc3)CC2)C1c1ccc([N+](=O)[O-])cc1` (stereo not drawn), in experiment [1], the “Log Ki” value is reported as less than -6. Moreover, the inhibitory constant (Ki) is 240 nM in experiment [2]; 245 nM in experiment [3]; 20.4 nM in experiment [4]; 501 nM in experiment [5]; 490 nM in experiment [6]; 676 nM in experiment [7].

In the case of `CC1=C(C#N)C(c2ccc([N+](=O)[O-])cc2)C(C(=O)NCCCN2CCC(c3ccccc3)(c3ccccc3)CC2)=C(C)N1` (stereo not drawn), the “Log Ki” value in experiment [1] is on record as less than -6. The Ki in experiment [2] is 166 nM; in experiment [3], 479 nM; in experiment [4] it was 56.2 nM; in experiment [5] it was 437 nM; in experiment [6], 832 nM; in experiment [7] it was 631 nM.

As to `CO/C(O)=C1\C(C)=NC(C)=C(C(=O)NCCCN2CCC(c3ccccc3)(c3ccccc3)CC2)C1c1ccc(OC)cc1` (stereo not drawn), in experiment [1], the “Log Ki” value is less than -6. The Ki in experiment [2] was 204 nM; in experiment [3], 1150 nM; in experiment [4], 7.08 nM; in experiment [5], 490 nM; in experiment [6] it was 1510 nM; in experiment [7] it was 2190 nM.

As for `CO/C(O)=C1\C(C)=NC(C)=C(C(=O)NCCCN2CCC(c3ccccc3)(c3ccccc3)CC2)C1c1ccc2ccccc2c1` (stereo not drawn), the “Log Ki” value in experiment [1] was -6.43. The Ki in experiment [2] is 138 nM; in experiment [3] it was 631 nM; in experiment [4], 36.3 nM; in experiment [5], 741 nM; in experiment [6], 891 nM; in experiment [7] it was 1580 nM.

Take `CO/C(O)=C1\C(C)=NC(C)=C(C(=O)NCCCN2CCC(c3ccccc3)(c3ccccc3)CC2)C1c1ccc(Cl)cc1` (stereo not drawn): the “Log Ki” value in experiment [1] is reported as less than -6. Also, the Ki in experiment [2] was 123 nM; in experiment [3], 1000 nM; in experiment [4], 1.78 nM; in experiment [5], 447 nM; in experiment [6], 2290 nM; in experiment [7], 2140 nM.

As to `CO/C(O)=C1\C(C)=NC(C)=C(C(=O)NCCCCN2CCC(c3ccccc3)(c3ccccc3)CC2)C1c1ccc([N+](=O)[O-])cc1` (stereo not drawn), the “Log Ki” value in experiment [1] is less than -6. Moreover, the Ki in experiment [2] was 135 nM; in experiment [3], 282 nM; in experiment [4], 14.8 nM; in experiment [5], 331 nM; in experiment [6], 372 nM; in experiment [7] it was 646 nM.
